{
  "source": "ChEMBL document CHEMBL5674883",
  "about": "“The Heterochromatin Landscape in Migrating Cells and the Importance of H3K27me3 for Associated Transcriptome Alterations” (Cells, 2018)",
  "format_in_all_cases": "cell-based",
  "key": {"[1]": {"molecular_target": "Histone-lysine N-methyltransferase EZH2 (Mus musculus) (UniProt Q61188)", "sequence (Q61188 whole entry)": "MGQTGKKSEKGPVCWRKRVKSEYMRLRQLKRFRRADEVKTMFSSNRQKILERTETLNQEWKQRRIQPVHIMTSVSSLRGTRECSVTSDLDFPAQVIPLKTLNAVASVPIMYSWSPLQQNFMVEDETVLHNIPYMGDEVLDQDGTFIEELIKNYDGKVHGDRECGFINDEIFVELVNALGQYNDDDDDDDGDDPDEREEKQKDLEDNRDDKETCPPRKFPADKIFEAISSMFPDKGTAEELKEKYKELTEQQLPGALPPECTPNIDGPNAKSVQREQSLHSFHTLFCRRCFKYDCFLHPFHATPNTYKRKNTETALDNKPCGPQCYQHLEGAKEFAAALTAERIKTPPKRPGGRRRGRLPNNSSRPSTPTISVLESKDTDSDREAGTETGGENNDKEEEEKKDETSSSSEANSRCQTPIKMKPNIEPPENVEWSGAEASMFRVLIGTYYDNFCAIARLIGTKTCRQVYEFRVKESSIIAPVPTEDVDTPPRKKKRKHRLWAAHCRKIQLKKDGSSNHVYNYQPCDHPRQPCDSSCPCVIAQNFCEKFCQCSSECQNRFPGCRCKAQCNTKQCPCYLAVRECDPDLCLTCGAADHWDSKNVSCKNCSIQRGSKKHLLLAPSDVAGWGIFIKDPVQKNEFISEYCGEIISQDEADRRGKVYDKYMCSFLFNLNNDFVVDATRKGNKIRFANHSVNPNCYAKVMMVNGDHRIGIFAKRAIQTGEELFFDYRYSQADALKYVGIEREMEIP", "test": "Inhibition of EZH2 in mouse B16-F1 migrating cells assessed as fold change in H3K27me3-buffered regulated 1700027J19Rik-mRNA expression at 3 uM measured by […] analysis relative to control cells", "in_short": "(§1)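 Confluent B16-F1 cells on fibronectin-coated plates, cultured at 37 °C and 7% CO2, were scratched at multiple sites to induce migration. They were then held 3 h in growth medium containing 3 µM GSK343, with the inhibitor added 3 h before lysis. Unscratched cells served as controls. Poly A mRNA was analysed by RNA-seq (n=3 GSK343, n=5 controls). Linear models removed batch effects, and buffered genes were those altered only under GSK343 (FDR <0.05, fold change >1.3).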"}, "[2]": {"molecular_target": "Histone-lysine N-methyltransferase EZH2 (Mus musculus) (UniProt Q61188)", "test": "Inhibition of EZH2 in mouse B16-F1 migrating cells assessed as fold change in H3K27me3-buffered regulated Itpk1-mRNA expression at 3 uM measured by […] analysis relative to control cells", "in_short": "as §1"}, "[3]": {"molecular_target": "Histone-lysine N-methyltransferase EZH2 (Mus musculus) (UniProt Q61188)", "test": "Inhibition of EZH2 in mouse B16-F1 migrating cells assessed as fold change in H3K27me3-buffered regulated Clk1-mRNA expression at 3 uM measured by […] analysis relative to control cells", "in_short": "as §1"}, "[4]": {"molecular_target": "Histone-lysine N-methyltransferase EZH2 (Mus musculus) (UniProt Q61188)", "test": "Inhibition of EZH2 in mouse B16-F1 migrating cells assessed as fold change in H3K27me3-dependent regulated Ddit4-mRNA expression at 3 uM measured by […] analysis relative to control cells", "in_short": "(§2)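 Confluent B16-F1 cells on fibronectin-coated plates were scratched at multiple sites, washed once with DMEM and left to migrate 3 h in growth medium (37 °C, 7% CO2); unscratched cells served as control. GSK343 (3 µM) was added 3 h before lysis. Poly A mRNA was sequenced (RNA-seq), with 5 replicates for untreated and 3 for treated cells. Differential expression was called by linear model with batch correction, at FDR <0.05 and fold change ≥1.3.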"}, "[5]": {"molecular_target": "Histone-lysine N-methyltransferase EZH2 (Mus musculus) (UniProt Q61188)", "test": "Inhibition of EZH2 in mouse B16-F1 migrating cells assessed as fold change in H3K27me3-buffered regulated Map3k20-mRNA expression at 3 uM measured by ChIP-seq analysis relative to control cells", "in_short": "as §1"}, "[6]": {"molecular_target": "Histone-lysine N-methyltransferase EZH2 (Mus musculus) (UniProt Q61188)", "test": "Inhibition of EZH2 in mouse B16-F1 migrating cells assessed as fold change in H3K27me3-buffered regulated Slc39a14-mRNA expression at 3 uM measured by […] analysis relative to control cells", "in_short": "as §2"}, "[7]": {"molecular_target": "Histone-lysine N-methyltransferase EZH2 (Mus musculus) (UniProt Q61188)", "test": "Inhibition of EZH2 in mouse B16-F1 migrating cells assessed as fold change in H3K27me3-buffered regulated Hdac10-mRNA expression at 3 uM measured by […] analysis relative to control cells", "in_short": "as §1"}, "[8]": {"molecular_target": "T1, RNA polymerase II (Mus musculus) (UniProt P08775+Q8CFI7+P97760+A0A3Q4L2S8+Q80UW8+P61219+P62488+Q923G2+P60898+O08740+Q63871+P62876)", "test": "Inhibition of RNA polymerase II in mouse B16-F1 migrating cells assessed as fold change in Dnttip2-RNA stability at 0.1 mM measured by ChIP-seq analysis relative to control cells", "in_short": "(§3)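 Mouse B16-F1 melanoma cells grown to confluence on fibronectin in DMEM/10% FCS at 37 °C, 7% CO2. Migration induced by multiple scratches and 3 h incubation; unscratched controls. DRB 0.1 mM added 3 h before lysis. RNA from poly A-selected mRNA was sequenced (RNA-seq, three replicates per DRB group). Fold change computed for DRB-treated migrating vs DRB-treated control cells; cutoffs fold change >1.3, FDR <0.05.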"}, "[9]": {"molecular_target": "T1, RNA polymerase II (Mus musculus)", "test": "Inhibition of RNA polymerase II in mouse B16-F1 migrating cells assessed as fold change in Chd1-RNA stability at 0.1 mM measured by ChIP-seq analysis relative to control cells"}, "[10]": {"molecular_target": "T1, RNA polymerase II (Mus musculus)", "test": "Inhibition of RNA polymerase II in mouse B16-F1 migrating cells assessed as fold change in Rest-RNA stability at 0.1 mM measured by […] analysis relative to control cells"}, "[11]": {"molecular_target": "T1, RNA polymerase II (Mus musculus)", "test": "Inhibition of RNA polymerase II in mouse B16-F1 migrating cells assessed as fold change in Mapre3-RNA stability at 0.1 mM measured by ChIP-seq analysis relative to control cells"}, "[12]": {"molecular_target": "T1, RNA polymerase II (Mus musculus)", "test": "Inhibition of RNA polymerase II in mouse B16-F1 migrating cells assessed as fold change in Nelfe-RNA stability at 0.1 mM measured by ChIP-seq analysis relative to control cells"}, "[13]": {"molecular_target": "T1, RNA polymerase II (Mus musculus)", "test": "Inhibition of RNA polymerase II in mouse B16-F1 migrating cells assessed as fold change in Tk2-RNA stability at 0.1 mM measured by […] analysis relative to control cells"}, "[14]": {"molecular_target": "T1, RNA polymerase II (Mus musculus)", "test": "Inhibition of RNA polymerase II in mouse B16-F1 migrating cells assessed as fold change in Mex3c-RNA stability at 0.1 mM measured by ChIP-seq analysis relative to control cells"}, "[15]": {"molecular_target": "T1, RNA polymerase II (Mus musculus)", "test": "Inhibition of RNA polymerase II in mouse B16-F1 migrating cells assessed as fold change in Rpl14-RNA stability at 0.1 mM measured by […] analysis relative to control cells"}, "[16]": {"molecular_target": "T1, RNA polymerase II (Mus musculus)", "test": "Inhibition of RNA polymerase II in mouse B16-F1 migrating cells assessed as fold change in Dpy19l4-RNA stability at 0.1 mM measured by ChIP-seq analysis relative to control cells"}, "[17]": {"molecular_target": "T1, RNA polymerase II (Mus musculus)", "test": "Inhibition of RNA polymerase II in mouse B16-F1 migrating cells assessed as fold change in Zfp966-RNA stability at 0.1 mM measured by […] analysis relative to control cells"}, "[18]": {"molecular_target": "T1, RNA polymerase II (Mus musculus)", "test": "Inhibition of RNA polymerase II in mouse B16-F1 migrating cells assessed as fold change in Phf20l1-RNA stability at 0.1 mM measured by […] analysis relative to control cells"}, "[19]": {"molecular_target": "T1, RNA polymerase II (Mus musculus)", "test": "Inhibition of RNA polymerase II in mouse B16-F1 migrating cells assessed as fold change in Agps-RNA stability at 0.1 mM measured by […] analysis relative to control cells"}, "[20]": {"molecular_target": "T1, RNA polymerase II (Mus musculus)", "test": "Inhibition of RNA polymerase II in mouse B16-F1 migrating cells assessed as fold change in Kcnab2-RNA stability at 0.1 mM measured by ChIP-seq analysis relative to control cells", "in_short": "as §3"}, "[21]": {"molecular_target": "T1, RNA polymerase II (Mus musculus)", "test": "Inhibition of RNA polymerase II in mouse B16-F1 migrating cells assessed as fold change in Arf6-RNA stability at 0.1 mM measured by […] analysis relative to control cells"}, "[22]": {"molecular_target": "T1, RNA polymerase II (Mus musculus)", "test": "Inhibition of RNA polymerase II in mouse B16-F1 migrating cells assessed as fold change in Calu-RNA stability at 0.1 mM measured by […] analysis relative to control cells"}, "[23]": {"molecular_target": "T1, RNA polymerase II (Mus musculus)", "test": "Inhibition of RNA polymerase II in mouse B16-F1 migrating cells assessed as fold change in Alg2-RNA stability at 0.1 mM measured by […] analysis relative to control cells"}, "[24]": {"molecular_target": "T1, RNA polymerase II (Mus musculus)", "test": "Inhibition of RNA polymerase II in mouse B16-F1 migrating cells assessed as fold change in Xpo1-RNA stability at 0.1 mM measured by […] analysis relative to control cells"}},
  "data": [
    {"smiles": "CCCc1cc(C)[nH]c(=O)c1CNC(=O)c1cc(-c2ccnc(N3CCN(C)CC3)c2)cc2c1cnn2C(C)C", "values": [
      {"measurement": "log2FC", "setting": "[1]", "result": 0.73},
      {"measurement": "log2FC", "setting": "[2]", "result": 0.51},
      {"measurement": "log2FC", "setting": "[3]", "result": -0.75},
      {"measurement": "log2FC", "setting": "[4]", "result": -0.53},
      {"measurement": "log2FC", "setting": "[5]", "result": -0.41},
      {"measurement": "log2FC", "setting": "[6]", "result": 0.46},
      {"measurement": "log2FC", "setting": "[7]", "result": -0.44}
    ]},
    {"smiles": "OC[C@H]1O[C@@H](n2cnc3cc(Cl)c(Cl)cc32)[C@H](O)[C@@H]1O", "values": [
      {"measurement": "log2FC", "setting": "[8]", "result": -0.87},
      {"measurement": "log2FC", "setting": "[9]", "result": -0.56},
      {"measurement": "log2FC", "setting": "[10]", "result": -0.79},
      {"measurement": "log2FC", "setting": "[11]", "result": 0.77},
      {"measurement": "log2FC", "setting": "[12]", "result": 0.39},
      {"measurement": "log2FC", "setting": "[13]", "result": 0.79},
      {"measurement": "log2FC", "setting": "[14]", "result": -0.71},
      {"measurement": "log2FC", "setting": "[15]", "result": 0.49},
      {"measurement": "log2FC", "setting": "[16]", "result": -0.58},
      {"measurement": "log2FC", "setting": "[17]", "result": -0.82},
      {"measurement": "log2FC", "setting": "[18]", "result": -0.65},
      {"measurement": "log2FC", "setting": "[19]", "result": -0.58},
      {"measurement": "log2FC", "setting": "[20]", "result": 0.49},
      {"measurement": "log2FC", "setting": "[21]", "result": -0.51},
      {"measurement": "log2FC", "setting": "[22]", "result": -0.47},
      {"measurement": "log2FC", "setting": "[23]", "result": 0.52},
      {"measurement": "log2FC", "setting": "[24]", "result": -0.58}
    ]}
  ]
}
